{"source": "paper PMC10127574", "about": "(ACS chemical biology, 2015)", "key": {"IDE": {"molecular_target": "T1, IDE (Homo sapiens, UniProt P14735)", "T1 sequence (P14735 1-1019)": "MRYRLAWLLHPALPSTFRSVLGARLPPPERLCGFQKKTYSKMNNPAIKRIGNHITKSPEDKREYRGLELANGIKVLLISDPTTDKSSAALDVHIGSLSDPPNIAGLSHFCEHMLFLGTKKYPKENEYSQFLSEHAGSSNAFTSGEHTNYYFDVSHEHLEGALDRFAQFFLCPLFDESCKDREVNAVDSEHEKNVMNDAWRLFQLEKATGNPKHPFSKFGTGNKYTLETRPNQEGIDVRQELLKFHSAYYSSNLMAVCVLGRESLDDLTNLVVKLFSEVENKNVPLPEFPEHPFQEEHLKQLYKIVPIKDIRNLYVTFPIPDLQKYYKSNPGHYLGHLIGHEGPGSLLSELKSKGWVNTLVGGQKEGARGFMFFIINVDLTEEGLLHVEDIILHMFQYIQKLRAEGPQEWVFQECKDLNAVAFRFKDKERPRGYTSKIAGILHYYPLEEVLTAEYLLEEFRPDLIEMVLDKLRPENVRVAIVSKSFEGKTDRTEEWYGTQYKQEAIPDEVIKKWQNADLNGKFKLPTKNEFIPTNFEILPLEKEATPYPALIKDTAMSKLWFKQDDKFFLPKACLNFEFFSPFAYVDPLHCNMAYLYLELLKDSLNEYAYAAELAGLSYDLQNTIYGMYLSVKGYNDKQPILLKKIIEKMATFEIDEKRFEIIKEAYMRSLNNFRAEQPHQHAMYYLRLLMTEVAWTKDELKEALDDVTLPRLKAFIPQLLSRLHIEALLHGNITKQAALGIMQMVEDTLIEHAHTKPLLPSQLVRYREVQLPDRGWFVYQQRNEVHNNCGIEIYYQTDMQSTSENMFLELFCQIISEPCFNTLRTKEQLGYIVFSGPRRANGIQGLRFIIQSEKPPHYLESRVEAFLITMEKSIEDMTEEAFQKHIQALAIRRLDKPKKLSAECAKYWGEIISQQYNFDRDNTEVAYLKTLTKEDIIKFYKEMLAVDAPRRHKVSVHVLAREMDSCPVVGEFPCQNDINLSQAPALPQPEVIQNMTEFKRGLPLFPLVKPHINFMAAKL", "assay": "insulin degradation, homogeneous time-resolved fluorescence-based assay", "format": "biochemical", "details": "read-out: IC50^app in vitro, insulin; insulin as substrate; n=4"}, "WT-IDE": {"molecular_target": "T2, WT-IDE (Homo sapiens, UniProt P14735)", "T2 sequence (P14735 1-1019)": "T1 sequence (P14735 1-1019)", "assay": "kinetics of irreversible inhibition", "format": "biochemical", "procedure,_shortened": "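Recombinant WT-IDE (2 nM) and FRET1 substrate (5 μM) were monitored continuously at 3-s intervals, starting immediately after adding inhibitor at several concentrations. Curve fits gave observed rate constants, which were plotted against inhibitor concentration. A hyperbolic fit gave kinhib and KM. LE was taken as ΔG/heavy atoms using KM; SEI as pKM/tPSA/100 Å2.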"}, "extracellular IDE": {"molecular_target": "T3, extracellular IDE (Homo sapiens, UniProt P14735)", "T3 sequence (P14735 1-1019)": "T1 sequence (P14735 1-1019)", "assay": "cell-based IDE activity assay", "procedure,_shortened": "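Extracellular IDE secreted by HEK-293 cells, harvested mechanically rather than by trypsin, served as the endogenous enzyme source. Activity was read by fluorescence polarization with fluoresceinated, biotinylated Aß peptide (FAßB) in DTT-free solutions. The primary screen used a nominal compound concentration of 6 μM. Confirmed hits were retested in dose-response format to give apparent IC50.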"}, "[1]": {"assay": "solubility in assay buffer", "format": "physicochemical", "details": "aqueous buffer"}, "[2]": {"molecular_target": "T4, intracellular pools of IDE (Mus musculus, UniProt Q9JHR7)", "T4 sequence (Q9JHR7 1-1019)": "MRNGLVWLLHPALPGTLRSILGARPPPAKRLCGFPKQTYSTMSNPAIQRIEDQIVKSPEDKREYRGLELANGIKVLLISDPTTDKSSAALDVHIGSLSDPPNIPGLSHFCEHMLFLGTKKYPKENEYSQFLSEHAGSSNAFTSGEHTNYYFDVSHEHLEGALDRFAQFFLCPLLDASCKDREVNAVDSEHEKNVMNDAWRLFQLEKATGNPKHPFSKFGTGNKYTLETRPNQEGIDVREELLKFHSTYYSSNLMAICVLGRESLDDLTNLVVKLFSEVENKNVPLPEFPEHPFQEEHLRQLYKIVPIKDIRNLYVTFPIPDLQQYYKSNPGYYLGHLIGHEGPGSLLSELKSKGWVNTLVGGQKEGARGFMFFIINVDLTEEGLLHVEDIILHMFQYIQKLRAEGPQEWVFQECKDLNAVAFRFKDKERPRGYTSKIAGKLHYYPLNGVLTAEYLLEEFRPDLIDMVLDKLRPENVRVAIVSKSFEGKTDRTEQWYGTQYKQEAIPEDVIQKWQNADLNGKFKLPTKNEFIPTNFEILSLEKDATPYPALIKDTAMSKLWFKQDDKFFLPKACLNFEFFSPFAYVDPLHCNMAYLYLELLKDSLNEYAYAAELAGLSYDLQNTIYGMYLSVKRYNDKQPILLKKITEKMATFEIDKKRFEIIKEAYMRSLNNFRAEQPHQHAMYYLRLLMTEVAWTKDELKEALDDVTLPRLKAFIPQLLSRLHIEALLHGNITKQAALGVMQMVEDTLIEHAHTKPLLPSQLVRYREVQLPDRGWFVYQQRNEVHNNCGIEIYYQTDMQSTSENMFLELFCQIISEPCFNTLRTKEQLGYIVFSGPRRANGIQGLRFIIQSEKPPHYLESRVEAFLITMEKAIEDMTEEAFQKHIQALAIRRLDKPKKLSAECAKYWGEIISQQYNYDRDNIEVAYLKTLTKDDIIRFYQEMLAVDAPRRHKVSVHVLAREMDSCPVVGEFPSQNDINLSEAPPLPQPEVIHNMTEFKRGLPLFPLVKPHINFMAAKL", "assay": "intracellular IDE activity in BV-2 cells", "format": "cell-based", "details": "30 μM, 16 h, cell extracts", "procedure,_shortened": "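BV-2 cells were treated 16 h with 30 μM compound, then conditioned medium was collected. Cells were washed in PBS, lysed hypotonically in 50 mM Tris-HCl at 4 °C, extruded through a needle and centrifuged. Extracts were diluted 1:200 (v:v). Activity was measured by avidin-agarose precipitation Aß degradation assay with FAßB. Mean ± SEM, 3 replications.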"}}, "note": "Like-named read-outs stand apart in the source and are kept apart here.", "data": [{"compound": "O=c1c2cc(F)ccc2sn1-c1cc(S(=O)(=O)N2CCOCC2)ccc1N1CCOCC1", "note": "[Compound 8, 5-fluoro-2-(2-morpholin-4-yl-5-morpholin-4-ylsulfonylphenyl)-1,2-benzothiazol-3-one]", "values": [{"measurement": "IC50", "setting": "IDE", "value": "82 ± 20.2", "unit": "nM"}, {"measurement": "kinhib", "setting": "WT-IDE; Table 3, n=5", "value": "13.4 ± 2.7 (n=5) min^−1"}, {"measurement": "kinhib", "setting": "WT-IDE; WT-IDE 2 nM, FRET1 5 μM, rate constant of irreversible step", "value": 13.4, "unit": "min⁻¹"}, {"measurement": "LE (ligand efficiency, ΔG/HA)", "setting": "WT-IDE; calculated using KM value", "value": 0.234, "unit": "kcal mol^−1 HA^−1"}, {"measurement": "IC50", "setting": "extracellular IDE; read-out: IC50^app cell-based, Table 2", "value": 110, "unit": "nM"}, {"measurement": "IC50", "setting": "extracellular IDE; read-out: IC50^app in cells, FAßB, Table 3, n=4", "value": "110 ± 12", "unit": "nM"}, {"measurement": "solubility", "setting": "[1]", "value": 5.1, "unit": "µM"}, {"measurement": "inhibition of intracellular pools of IDE in BV-2 cells", "setting": "[2]", "value": "does not affect"}]}]}
